Converted amounts (≈) assume the structure as drawn.
Columns and labels:
[1] = WHO-TDR: Cytotoxicity; assay type: toxicity, cell-based; conditions: human, MRC5 cells
Plasmodium falciparum K1 = experiment: WHO-TDR: Malaria; assay type: functional, organism-based, Homo sapiens; conditions: Erythrocyte
Outline: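 Following previously published standard procedures, with a reference drug serving as positive control, compounds were tested on the Plasmodium falciparum K1 strain inside human red blood cells. The 10,000-compound diverse set came from Life Chemicals after filtering for drug-likeness and reactive groups. Potency against the parasite appears as IC50.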

Trypanosoma cruzi = experiment: WHO-TDR: Chagas disease; assay type: functional, organism-based, Homo sapiens; conditions: MRC5
Outline: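 Following previously published standard procedures, with a reference drug as positive control, a whole-organism assay was run on Trypanosoma cruzi Tulahuen CL2 beta-galactosidase strain amastigotes inside MRC-5SV2 human lung fibroblast host cells. The 10,000 compounds tested formed a diverse Life Chemicals library filtered for drug-likeness and reactive groups. Results are expressed as IC50 for antiparasitic potency.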

[2] = test system: Trypanosoma brucei brucei; experiment: WHO-TDR: Human African Trypanosomiasis (HAT); assay type: functional, organism-based; conditions: Squib-427
Outline: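 Bloodstream forms of the Trypanosoma brucei Squib 427 strain were tested in a whole-organism screen with a diverse library from Life Chemicals of 10,000 compounds. Before screening, the library was filtered for drug-likeness and for reactive groups. The assay used previously published standard procedures and included reference drugs as positive controls. Potency against the parasite is expressed as IC50.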

Leishmania infantum = experiment: WHO-TDR: Leishmaniasis; assay type: functional, organism-based, Mus musculus; conditions: Macrophage
Outline: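 Following previously published standard procedures, a whole-organism screen was run on Leishmania infantum MHOM/MA(BE)/67 amastigotes within murine peritoneal macrophages, with a reference drug as positive control. The 10,000 compounds tested formed a diverse Life Chemicals library filtered for drug-likeness and reactive groups. Potency against the parasite is reported as IC50.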

Schistosoma mansoni = experiment: WHO-TDR: Schistosomiasis; assay type: functional; design: concentration or dose not given beside the values
Outline: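 Whole-organism screen of a 10,000-compound diverse library from Life Chemicals, filtered for drug-likeness and reactive groups, against larval and/or adult worms of Schistosoma mansoni Puerto Rican strain. The assay followed previously published standard procedures, with a reference drug as positive control. Activity is reported as percent inhibition and as IC50.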

Onchocerca ochengi = experiment: WHO-TDR: Onchocerciasis; assay type: functional; design: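 at 12.5 µM on microfilariae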
Outline: (§1)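 Whole-organism screen of a 10,000-compound diverse library from Life Chemicals, filtered for drug-likeness and reactive groups, against microfilariae of Onchocerca ochengi or Onchocerca lienalis, used as animal-pathogen stand-ins for the human parasite. The assay followed previously published standard procedures, with reference drugs as positive controls. Activity is reported as percent inhibition and as IC50.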

Brugia malayi = experiment: WHO-TDR: Lymphatic Filariasis; assay type: functional; design: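 tested at 10 µM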
Outline: as §1, with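 “Brugia malayi microfilariae.” for “microfilariae of Onchocerca ochengi or Onchocerca lienalis, used as animal-pathogen stand-ins for the human parasite.”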

SMILES | IC50 [1] | IC50 (Plasmodium falciparum K1) | IC50 (Trypanosoma cruzi) | IC50 [2] | IC50 (Leishmania infantum) | % Inhibition (Schistosoma mansoni) | % Inhibition (Onchocerca ochengi) | % Inhibition (Brugia malayi)
COc1cccc(NC(=O)N2CCN(c3ccc(Nc4cc(C)ccn4)nn3)CC2)c1 | > 12.6 µg/mL | 9.16 µg/mL (≈ 21.8 µM) | > 12.6 µg/mL | 5.21 µg/mL (≈ 12.4 µM) | > 12.6 µg/mL | 0% | 100% | 0%
COc1ccc(-c2ccc(=O)n(CCCNC(=O)Cc3ccc(F)cc3)n2)cc1 | 11.3 µg/mL (≈ 28.7 µM) | > 11.9 µg/mL | > 11.9 µg/mL | > 11.9 µg/mL | > 11.9 µg/mL | 0% | 100% | 0%
O=C(NCCNc1ccc(Nc2ccncc2)nn1)Nc1ccc(Cl)cc1 | > 11.5 µg/mL | > 11.5 µg/mL | > 11.5 µg/mL | > 11.5 µg/mL | > 11.5 µg/mL | 0% | 100% | 0%
O=C(Nc1nc(-c2ccccn2)cs1)C1CCN(S(=O)(=O)c2ccc(Cl)cc2)CC1 | > 13.9 µg/mL | 12.7 µg/mL (≈ 27.5 µM) | 4.3 µg/mL (≈ 9.28 µM) | 4.13 µg/mL (≈ 8.93 µM) | > 13.9 µg/mL | 0% | 100% | 0%
Cc1c(Cl)cccc1-n1c(-c2ccc(F)cc2)cn2c3c(=O)n(C)c(=O)n(C)c3nc12 | 6.43 µg/mL (≈ 14.7 µM) | 2.97 µg/mL (≈ 6.79 µM) | > 13.1 µg/mL | 3.81 µg/mL (≈ 8.7 µM) | 4.25 µg/mL (≈ 9.71 µM) | 0% | 100% | 20%
COc1ccc(-c2cccc(NC(=O)Nc3ccc(C)cc3)c2)nn1 | > 10 µg/mL | > 10 µg/mL | 7.36 µg/mL (≈ 22 µM) | > 10 µg/mL | > 10 µg/mL | 58.3% | 100% | 0%
Cc1cccc(Nc2ccc(NCCNC(=O)Nc3ccc(F)cc3)nn2)n1 | > 11.4 µg/mL | 8.36 µg/mL (≈ 21.9 µM) | > 11.4 µg/mL | > 11.4 µg/mL | > 11.4 µg/mL | 0% | 100% | 0%
O=C(CSc1ccc(NC(=O)c2cccs2)nn1)c1ccc(Cl)cc1 | 3.14 µg/mL (≈ 8.05 µM) | > 11.7 µg/mL | > 11.7 µg/mL | > 11.7 µg/mL | > 11.7 µg/mL | 0% | 100% | 0%
CCc1nnc(NS(=O)(=O)c2ccc(NC(=O)c3nc4ccccc4s3)cc2)s1 | > 13.4 µg/mL | > 13.4 µg/mL | > 13.4 µg/mL | > 13.4 µg/mL | > 13.4 µg/mL | 0% | 100% | 0%
Cc1cc(C(=O)Nc2nc(-c3cc4ccccc4o3)cs2)on1 | > 9.76 µg/mL | > 9.76 µg/mL | > 9.76 µg/mL | > 9.76 µg/mL | 3.16 µg/mL (≈ 9.71 µM) | 0% | 100% | 20%
O=C1C=CC(=O)N1c1ccccc1F | 1.81 µg/mL (≈ 9.48 µM) | > 5.73 µg/mL | 3.28 µg/mL (≈ 17.2 µM) | > 5.73 µg/mL | > 5.73 µg/mL | 0% | 100% | 20%
O=C(c1ccc(C(F)(F)F)cc1)N1CCN(c2ccc(Nc3cccnc3)nn2)CC1 | 7.94 µg/mL (≈ 18.5 µM) | > 12.9 µg/mL | 3.43 µg/mL (≈ 8.02 µM) | > 12.9 µg/mL | > 12.9 µg/mL | 0% | 100% | 25%
O=S(=O)(c1cccnc1)N1CCN(c2ccc(-c3cccs3)nn2)CC1 | > 11.6 µg/mL | > 11.6 µg/mL | > 11.6 µg/mL | > 11.6 µg/mL | 0.376 µg/mL (≈ 0.97 µM) | 0% | 0% | 50%
CSc1cccc(C(=O)N(Cc2cccnc2)c2nc3ccc(S(C)(=O)=O)cc3s2)c1 | > 14.1 µg/mL | 8.28 µg/mL (≈ 17.6 µM) | 0.383 µg/mL (≈ 0.816 µM) | > 14.1 µg/mL | > 14.1 µg/mL | 0% | 0% | 0%
CCOC(=O)c1sc(NC(=O)C2CCCN2S(C)(=O)=O)nc1-c1ccccc1 (stereo not drawn) | > 12.7 µg/mL | > 12.7 µg/mL | > 12.7 µg/mL | > 12.7 µg/mL | > 12.7 µg/mL | 0% | 100% | 0%
O=c1c2nccnc2n(Cc2cccc(C(F)(F)F)c2)c(=O)n1Cc1ccc(F)cc1 | 10 µg/mL (≈ 23.2 µM) | 7.26 µg/mL (≈ 16.9 µM) | 1.19 µg/mL (≈ 2.76 µM) | 4.08 µg/mL (≈ 9.49 µM) | > 12.9 µg/mL | 25% | 100% | 0%
COc1ccccc1C(=O)N1CCN(c2nccn2-c2ccccc2F)CC1 | > 12.5 µg/mL | > 12.5 µg/mL | > 12.5 µg/mL | > 12.5 µg/mL | > 12.5 µg/mL | 25% | 100% | 0%
CN(C)C(CNS(=O)(=O)c1ccc2c(c1)CCCC2)c1ccc(F)cc1 (stereo not drawn) | > 11.3 µg/mL | > 11.3 µg/mL | 4.67 µg/mL (≈ 12.4 µM) | 2.99 µg/mL (≈ 7.95 µM) | > 11.3 µg/mL | 0% | 100% | 0%
OCc1cnc(SCc2ccccc2)n1Cc1ccccc1 | > 9.31 µg/mL | 9.31 µg/mL (≈ 30 µM) | > 9.31 µg/mL | > 9.31 µg/mL | > 9.31 µg/mL | 0% | 100% | 25%
CC(C)CC(=O)NCCOc1ccc2nnc(-c3ccccc3)n2n1 | > 10.2 µg/mL | > 10.2 µg/mL | > 10.2 µg/mL | > 10.2 µg/mL | 0.33 µg/mL (≈ 0.972 µM) | 16.7% | 0% | 33.33%
CCOC(=O)N1CCc2nc(NC(=O)CCCS(=O)(=O)c3ccc(F)cc3)sc2C1 | > 13.7 µg/mL | 6.65 µg/mL (≈ 14.6 µM) | > 13.7 µg/mL | > 13.7 µg/mL | > 13.7 µg/mL | 0% | 100% | 0%
O=S(=O)(CCCOc1ccc(F)cc1)NCc1ccccc1Cl | > 10.7 µg/mL | > 10.7 µg/mL | 7.84 µg/mL (≈ 21.9 µM) | > 10.7 µg/mL | > 10.7 µg/mL | 0% | 100% | 0%
O=C(Cc1csc(NC(=O)c2ccc[nH]c2=O)n1)Nc1ccc(Cl)cc1 | > 11.7 µg/mL | > 11.7 µg/mL | > 11.7 µg/mL | > 11.7 µg/mL | 0.378 µg/mL (≈ 0.972 µM) | 0% | 0% | 20%
O=S(=O)(c1cccc(F)c1)N1CCN(c2ccc(Nc3cccnc3)nn2)CC1 | 0.937 µg/mL (≈ 2.26 µM) | 5.44 µg/mL (≈ 13.1 µM) | > 12.4 µg/mL | > 12.4 µg/mL | 0.403 µg/mL (≈ 0.972 µM) | 0% | 0% | 0%
O=C(c1ccco1)N(CCCn1ccnc1)c1nc2c(F)cc(F)cc2s1 | 7.77 µg/mL (≈ 20 µM) | 0.533 µg/mL (≈ 1.37 µM) | 3.97 µg/mL (≈ 10.2 µM) | 4.08 µg/mL (≈ 10.5 µM) | > 12.7 µg/mL | 0% | 100% | 0%
Cc1nnc(NC(=O)CSc2nc(-c3ccccc3)c(N)s2)s1 | > 10.9 µg/mL | > 10.9 µg/mL | > 10.9 µg/mL | > 10.9 µg/mL | 0.353 µg/mL (≈ 0.971 µM) | 16.7% | 0% | 33.33%

Source: ChEMBL document CHEMBL2093137, “WHO-TDR NTD Screening”
